Bioassay records deposited in PubChem BioAssay by SRMLSC.
Shown is part of a subset that was picked to be rich in hits.
HUVEC inhibit: human endothelial cell proliferation inhibition; HUVEC proliferation, CellTiter-Glo luminescence, 72 h; stronger effect = lower value; viability, % at 10 µM (by protocol); 86,000 compounds, 1.1% hits;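 active = viability at or below 30%; inactive = viability above 30%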;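 also: 100% = median luminescence of DMSO-only cell control wells on each plate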
HCT116 PTEN-null: suppresses growth of cells with PTEN deletion; HCT116 PTEN-null viability, CellTiter-Glo, 60 h; stronger effect = lower value; 140,000 compounds, 1.2% hits; viability, % at 10 µM;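 active = viability at or below a set limit, 4 SD under the median of all tested compounds, cut at about 3.7% in these data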;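 also: PTEN knockout HCT116 line with beta catenin targeted HCT116 as companion control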
Lung fibro prol: blocks proliferation of human lung fibroblasts; viability, % at 10 µM; 85,000 compounds, 1.1% hits; LL 47 human lung fibroblast viability, ATP luminescence; stronger effect = lower value; AID 719;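 active = viability at or below 50% in the single dose screen; inactive = viability above 50%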;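 also: compound exposure lasted 72 h before the ATP readout; 100% = median luminescence of untreated cell-only wells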
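Test system: LL 47 human lung fibroblasts / Quantity: 1,150 cells in each well / Medium: IMEM growth medium with 15% fetal bovine serum / Incubation: 72 h compound exposure at 37 °C after overnight plating / Detection: CellTiter-Glo luminescence measuring cellular ATP / Read-out: % viability versus median cells-only luminescence / Benchmarks: cell-only wells, no compound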
HCT116 bCat-KO: beta-catenin-lacking colon tumor cell growth suppression. HCT116 beta-catenin knockout viability, CellTiter-Glo, 60 h; stronger effect = lower value. 140,000 compounds, 1.5% hits. viability, % at 10 µM;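 active = viability at or under a set limit, the compound median less 4 SD, cut at about 6% in these data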;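 also: 0% = Hyamine 1622 control at 20 µM and 100% = untreated cell control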
H69AR inhibit: growth inhibitors of human H69AR lung tumor cells; H69AR lung tumor viability, ATP luminescence, 72 h; stronger effect = lower value; viability, % at 10 µM; 85,000 compounds, 6% hits;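 active = viability at or below 40%; inactive = viability above 40%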;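 also: multidrug resistant small cell line overexpressing MRP-1 efflux transporter; 100% = mean luminescence of untreated control wells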
* marks the source's active call; other numbers are inactive results; nt = not tested or not shown.

SMILES	HUVEC inhibit	HCT116 PTEN-null	Lung fibro prol	HCT116 bCat-KO	H69AR inhibit
COc1ccc(NCc2nnc(SCC(=O)c3ccc(OC)cc3)o2)cc1	87	73	93	64	96
COCCn1cnc2c(c1=O)c1nc3ccccc3nc1n2/N=C/c1cccc(OC)c1OC	67	nt	96	nt	39*
Clc1cccc2c1Sc1ccccc1CC2N1CCNCC1 (configuration not stated)	nt	0.8*	nt	1.0*	nt
COCc1cc(=O)[nH]c(Nc2nc3ccccc3o2)n1	nt	16	nt	20	nt
CN(CCNC(=O)c1cc2c(=O)n(C)c3ccccc3c2n1C)Cc1ccccc1	50	3.3*	73	2.4*	37*
O=C(Nc1ccc2nc(-c3cccnc3)[nH]c2c1)c1ccco1	114	103	98	103	73
CCCCn1c(SCc2nc3ccccc3s2)nc2ccccc2c1=O	nt	40	nt	54	nt
COc1ccc(C)cc1S(=O)(=O)N1CCC(C(=O)NCCc2ccccc2)CC1	nt	92	nt	90	nt
C=CCc1cccc(/C=N/NC(=O)CCCNc2ccc(C)cc2)c1O	nt	52	nt	57	nt
COc1cccc(C(=O)Nc2nnc(-c3cccs3)o2)c1	68	45	87	44	74
Cc1c(Cl)cccc1Nc1nc(N)nc(CSc2nc3ccccc3s2)n1	nt	62	nt	46	nt
C=CCC(Nc1ccccc1)C12C=CC(O1)C(C(=O)OC)=C2C(=O)OC (configuration not stated)	45	1.9*	3.1*	2.3*	1.0*
COC(=O)c1ccc(C)c(NS(=O)(=O)c2ccc(OC)cc2)c1	46	17	56	17	37*
COc1ccccc1Oc1nc2c(c(=O)n(Cc3ccccc3F)c(=O)n2C)n1C	91	102	94	98	40*
CN(C)/C=N/c1cc(=O)n(C)c(=O)n1Cc1ccccc1	nt	89	nt	87	nt
CN1CCN(c2ccc(S(=O)(=O)N3CCCCC3)cc2NC(=O)c2ccc3ccccc3c2)CC1	nt	1.4*	nt	2.3*	nt
CC(=O)c1cnc2c(-c3ccc(Cl)cc3)c(C)nn2c1C	28*	83	83	83	84
CCCCc1ccc(S(=O)(=O)N2CCN(C(=O)c3ccco3)CC2)cc1	nt	85	nt	85	nt
C=C(C)COc1ccc(-c2n[nH]c(C)c2Oc2ccccc2OC)c(O)c1	29*	56	87	58	7.2*
Cn1c(=O)[nH]c(=O)c2c1nc(N1CCC(Cc3ccccc3)CC1)n2Cc1ccccc1	59	59	101	68	20*
CCN(CC)S(=O)(=O)c1ccc2c(c1)C(=NO)c1cc(S(=O)(=O)N(CC)CC)ccc1-2	4.3*	2.8*	38*	1.3*	2.6*
Cc1nc2ccc(-c3nc4ccccc4o3)cc2[nH]1	103	92	103	89	76
CSc1nc(-c2ccc(C)cc2)nc(C(Cl)Cl)n1	nt	1.1*	nt	1.1*	nt
CCN(c1ccccc1)S(=O)(=O)c1ccc(N)c(OC)c1	55	27	72	24	17*
CCOC(=O)c1sc(NC(=O)c2ccc(Cl)s2)cc1C	67	96	104	90	97
SMILES	HUVEC inhibit	HCT116 PTEN-null	Lung fibro prol	HCT116 bCat-KO	H69AR inhibit
O=C(COC(=O)/C=C/c1ccc(Cl)cc1)NCCc1ccccc1	nt	93	nt	93	nt
C=CCn1c(SCc2ccc(C(=O)OC)cc2)nnc1-c1sc(N)nc1C	nt	96	nt	98	nt
Cc1cccnc1Nc1nc(-c2ccc(O)cc2O)cs1	14*	65	84	67	8.0*
CC(C)Cn1c(/C=N/Nc2nc3ccccc3[nH]2)nc2ccccc21	nt	14	nt	12	nt
Cn1c(CN2CCCC2)nc2cc(NC(=O)COc3ccc([N+](=O)[O-])cc3)ccc21	nt	85	nt	77	nt
COc1ccc(CCNC(=O)C2CCCN(Cc3nc(-c4ccccc4C)oc3C)C2)cc1OC (configuration not stated)	80	24	95	13	72
Cc1ccc(N2C(N)=C(C#N)C(c3cccnc3)C3=C2CC(C)(C)CC3=O)cc1 (configuration not stated)	87	91	79	87	24*
Cc1ccccc1-n1c(-c2ccc(Cl)cc2)cnc1SCC(=O)NC1CCS(=O)(=O)C1 (configuration not stated)	nt	76	nt	76	nt
COc1ccc(NCc2nc3ccccc3n2CCOc2ccc(C)cc2)cc1	nt	51	nt	29	nt
CC(C)COC(=O)c1cccc2c1-c1ccccc1/C2=N\O	43	92	98	80	41
O=C(CSc1nc2sc3c(c2c(=O)n1Cc1ccco1)CCC3)N1CCc2ccccc21	93	nt	85	nt	29*
